Key:
L5178Y [1] = test: Inhibitory activity against murine tumor cells (L5178Y/R); assay type: functional, Mus musculus
Summary of the method: (§1)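 L5178Y murine leukemia cells, MTX-sensitive (S) and MTX-resistant (R), kept in log-phase growth at 37 °C in RPMI-1640 with 10% fetal calf serum and 1% penicillin-streptomycin. Doubling times were 11-12 h (S) and 15-18 h (R). Cells seeded at 4.0-6.0 × 10^4 cells/mL, duplicate wells, at least six concentrations, final DMSO <2%. Untreated and DMSO controls included; cells counted by Coulter counter.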

L5178Y [2] = test: Inhibitory activity against murine tumor cells (L5178Y/S); assay type: functional, Mus musculus; summary of the method: as §1
L5178Y [3] = test: Inhibitory action against murine tumor cells (L5178Y/R); assay type: functional, Mus musculus; summary of the method: as §1
L5178Y [4] = test: Inhibitory action against murine tumor cells (L5178Y/S); assay type: functional, Mus musculus; summary of the method: as §1
[5] = Partition coefficient (logP); assay type: physicochemical; settings: octanol/water
Summary of the method: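 Octanol/water partitioning. The protonated form was partitioned between octanol and 0.1 N HCl. The neutral form was partitioned between octanol and 0.1 N NaOH.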

SMILES | Log 1/C (L5178Y [1]) | Log 1/C (L5178Y [2]) | Log 1/C (L5178Y [3]) | Log 1/C (L5178Y [4]) | logP [5]
Nc1ncc(Cc2cccc(Br)c2)c(N)n1 | 4.12 | 5.52 | – | – | –
CC(=O)Nc1ccc(Cc2cnc(N)nc2N)cc1[N+](=O)[O-] | 3.2 | 5.11 | – | – | –
COc1cccc(Cc2cnc(N)nc2N)c1 | 3.63 | 5.06 | – | – | –
COc1ccc(Cc2cnc(N)nc2N)cc1 | 3.52 | 5.1 | – | – | –
CC(=O)Nc1ccc(Cc2cnc(N)nc2N)cc1 | 3.23 | 5.12 | – | – | –
Nc1ncc(Cc2ccc(Br)cc2)c(N)n1 | 3.98 | 5.38 | – | – | –
CN(C)c1ccc(Cc2cnc(N)nc2N)cc1 | 4.02 | 4.95 | – | – | –
Cc1cccc(Cc2cnc(N)nc2N)c1 | 4.15 | 5.5 | – | – | –
Nc1ncc(Cc2ccc([N+](=O)[O-])cc2)c(N)n1 | 3.67 | 5.18 | – | – | –
Nc1ccc(Cc2cnc(N)nc2N)cc1 | 3.58 | 4.65 | – | – | –
Nc1ncc(Cc2ccc(OC(F)(F)F)cc2)c(N)n1 | 4.46 | 5.24 | – | – | –
Nc1ncc(Cc2cccc(F)c2)c(N)n1 | 3.61 | 5.27 | – | – | –
Nc1ncc(Cc2ccc(F)cc2)c(N)n1 | 3.9 | 5.48 | – | – | –
Nc1ncc(Cc2cccc(C(F)(F)F)c2)c(N)n1 | 4.37 | 5.63 | – | – | –
Nc1ncc(Cc2ccccc2)c(N)n1 | 3.88 | 5.24 | – | – | –
Nc1ncc(Cc2cccc(OCc3ccccc3)c2)c(N)n1 | 4.7 | 5.91 | – | – | –
COc1ccc(Cc2cnc(N)nc2N)cc1C(F)(F)F | 4.39 | 5.85 | – | – | –
Nc1ncc(Cc2ccc(O)c(O)c2)c(N)n1 | 4.94 | 5.06 | – | – | –
Nc1ncc(Cc2ccc(Cl)cc2)c(N)n1 | 4.56 | 5.37 | – | – | –
CCCCOCc1cccc(Cc2cnc(N)nc2N)c1 | 3.93 | 5.74 | – | – | –
CCCCCCCOc1cccc(Cc2cnc(N)nc2N)c1 | 4.61 | 5.1 | – | – | –
COc1cc(Cc2cnc(N)nc2N)cc(OC)c1 | 3.83 | 5.47 | – | – | –

SMILES | Log 1/C (L5178Y [1]) | Log 1/C (L5178Y [2]) | Log 1/C (L5178Y [3]) | Log 1/C (L5178Y [4]) | logP [5]
Nc1ncc(Cc2cccc(I)c2)c(N)n1 | 4.36 | 5.86 | – | – | –
Nc1ncc(Cc2cccc(O)c2)c(N)n1 | 3.09 | 4.89 | – | – | –
CCCCCCCOc1ccc(Cc2cnc(N)nc2N)cc1 | 5.67 | 5.13 | – | – | –
NC(=O)COc1cccc(Cc2cnc(N)nc2N)c1 | – | – | 3.14 | 4.91 | –
CCCCCCCCOc1cccc(Cc2cnc(N)nc2N)c1 | 4.92 | 5.12 | – | – | –
COCCOc1cccc(Cc2cnc(N)nc2N)c1 | 3.7 | 5.2 | – | – | –
COCCOc1ccc(Cc2cnc(N)nc2N)cc1OCCOC | 3.28 | 5.06 | – | – | –
COCc1cccc(Cc2cnc(N)nc2N)c1 | 3.65 | 5.28 | – | – | –
CCCCCCOc1cccc(Cc2cnc(N)nc2N)c1 | 5.16 | 5.3 | – | – | –
Nc1ncc(Cc2cc(CO)cc(CO)c2)c(N)n1 | 2.49 | 3.79 | – | – | –
CCCCCCOc1ccc(Cc2cnc(N)nc2N)cc1 | 5.48 | 5.47 | – | – | –
CCCCOc1cccc(Cc2cnc(N)nc2N)c1 | 4.99 | 5.74 | – | – | –
Nc1ncc(Cc2cccc(CO)c2)c(N)n1 | 2.98 | 4.97 | – | – | –
CCCCOc1ccc(Cc2cnc(N)nc2N)cc1 | 4.83 | 5.37 | – | – | –
CC1(C)N=C(N)N=C(N)N1c1ccc(CCCCc2ccc(S(=O)(=O)F)cc2Cl)c(Cl)c1 | – | – | – | – | 2.4
Cc1ccc(Cc2cnc(N)nc2N)cc1 | 4.21 | 5.26 | – | – | –
Nc1ncc(Cc2cccc(Cl)c2)c(N)n1 | 3.85 | 5.39 | – | – | –
COCCOc1ccc(Cc2cnc(N)nc2N)cc1 | 3.08 | 4.77 | – | – | –
CS(=O)(=O)Oc1cccc(Cc2cnc(N)nc2N)c1 | – | – | 3.34 | 5.28 | –
COc1ccc(Cc2cnc(N)nc2N)cc1OC [DIAVERIDINE] | 3.54 | 5.41 | – | – | –
COCCOc1c(OC)cc(Cc2cnc(N)nc2N)cc1OC [TETROXOPRIM] | 3.16 | 4.2 | – | – | –

From ChEMBL document CHEMBL1122051 (J Med Chem, 1982)
